Results from ChEMBL document CHEMBL4732237, “Discovery of 4-alkoxy-2-aryl-6,7-dimethoxyquinolines as a new class of topoisomerase I inhibitors endowed with potent in vitro anticancer activity” (2021).

Assays:
Assay type in all cases: functional
[1] = system: KM12; assay: Growth inhibition of human KM12 cells incubated for 48 hrs by sulforhodamine B assay
Procedure, shortened: (§1)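 NCI five-dose screen covering 0.01–100 µM, prepared as 10-fold or ½-log dilutions from DMSO stock. Cells in RPMI 1640 with 5% FBS were exposed for 48 h at 37 °C after 24 h preincubation. Adherent cells were fixed with TCA (final 10%) and suspension cells were settled before fixing. Stain was SRB, read at 515 nm. GI50 = 50% reduction in net protein increase versus control, with Tz taken at drug addition.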

[2] = system: NCI-H460; assay: Growth inhibition of human NCI-H460 cells at 10 uM incubated for 48 hrs by sulforhodamine B assay relative to control; conditions: read-out: GI
Procedure, shortened: (§2)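 NCI one-dose screen. Cells grown in RPMI 1640 with 5% FBS and 2 mM L-glutamine, plated and incubated 24 h at 37 °C, 5% CO2. DMSO-dissolved drug added, then 48 h further incubation. Adherent cells fixed with cold TCA, suspension cells fixed after settling. Stained with 0.4% SRB, absorbance read at 515 nm. Reported as percent growth relative to no-drug control and time-zero cell number.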

[3] = system: NCI-H226; assay: Growth inhibition of human NCI-H226 cells incubated for 48 hrs by sulforhodamine B assay
Procedure, shortened: (§3)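 NCI five-dose screen (0.01–100 µM; five concentrations plus control). Cells grown in RPMI 1640/5% FBS/2 mM L-glutamine and preincubated 24 h, with time-zero plates TCA-fixed. Drug exposure 48 h at 37 °C, followed by SRB protein staining and reading at 515 nm. GI50 is the concentration at [(Ti-Tz)/(C-Tz)]×100 = 50.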

[4] = system: RXF 393; assay: Growth inhibition of human RXF 393 cells incubated for 48 hrs by sulforhodamine B assay; procedure, shortened: as §3
[5] = system: TK-10; assay: Growth inhibition of human TK-10 cells at 10 uM incubated for 48 hrs by sulforhodamine B assay relative to control; conditions: read-out: GI
Procedure, shortened: (§4)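 NCI one-dose screen across a 59-line panel. Cells were grown in RPMI 1640 with 5% FBS and 2 mM L-glutamine, plated and pre-incubated 24 h, then exposed to drug for 48 h at 37 °C, 5% CO2. Adherent cells were fixed with cold TCA (10% final), stained with 0.4% SRB in 1% acetic acid and read at 515 nm. Result is percent growth relative to no-drug control and time-zero cell count.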

[6] = system: SN12C; assay: Growth inhibition of human SN12C cells incubated for 48 hrs by sulforhodamine B assay; procedure, shortened: as §3
[7] = system: SF-539; assay: Growth inhibition of human SF-539 cells incubated for 48 hrs by sulforhodamine B assay; procedure, shortened: as §3
[8] = system: NCI/ADR-RES; assay: Growth inhibition of human NCI/ADR-RES cells at 10 uM incubated for 48 hrs by sulforhodamine B assay relative to control; conditions: read-out: GI; procedure, shortened: as §2
[9] = system: K562; assay: Growth inhibition of human K562 cells at 10 uM incubated for 48 hrs by sulforhodamine B assay relative to control; conditions: read-out: GI
Procedure, shortened: (§5)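 NCI-60 single-dose screen. Cells were grown in RPMI 1640 with 5% FBS and 2 mM L-glutamine and plated 24 h before drug addition. Compound was added at one concentration in DMSO-derived medium and incubated for 48 h at 37 °C in 5% CO2. Read-out was SRB protein stain at 515 nm. Result is percent growth versus the no-drug control and the time-zero cell count; values below 0 indicate lethality.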

[10] = system: A498; assay: Growth inhibition of human A498 cells incubated for 48 hrs by sulforhodamine B assay
Procedure, shortened: (§6)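 NCI five-dose assay, with drug stocks in DMSO diluted in medium to five concentrations (10-fold or ½-log series). Cells in RPMI 1640/5% FBS were pre-incubated 24 h, and time-zero plates were TCA-fixed at drug addition. After 48 h at 37 °C, cells were TCA-fixed, SRB-stained and read at 515 nm. GI50 is from [(Ti-Tz)/(C-Tz)]×100 = 50, TGI from Ti = Tz, and LC50 from [(Ti-Tz)/Tz]×100 = -50.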

[11] = system: HCT-116; assay: Growth inhibition of human HCT-116 cells incubated for 48 hrs by sulforhodamine B assay; procedure, shortened: as §1
[12] = system: BT-549; assay: Growth inhibition of human BT-549 cells at 10 uM incubated for 48 hrs by sulforhodamine B assay relative to control; conditions: read-out: GI; procedure, shortened: as §5
[13] = system: SR; assay: Growth inhibition of human SR cells at 10 uM incubated for 48 hrs by sulforhodamine B assay relative to control; conditions: read-out: GI; procedure, shortened: as §2
[14] = system: NCI-H522; assay: Growth inhibition of human NCI-H522 cells incubated for 48 hrs by sulforhodamine B assay; procedure, shortened: as §3
[15] = system: MOLT-4; assay: Growth inhibition of human MOLT-4 cells incubated for 48 hrs by sulforhodamine B assay; procedure, shortened: as §3
[16] = system: UO-31; assay: Growth inhibition of human UO-31 cells at 10 uM incubated for 48 hrs by sulforhodamine B assay relative to control; conditions: read-out: GI; procedure, shortened: as §4
[17] = system: SK-OV-3; assay: Growth inhibition of human SK-OV-3 cells incubated for 48 hrs by sulforhodamine B assay; procedure, shortened: as §3
[18] = system: M14; assay: Growth inhibition of human M14 cells incubated for 48 hrs by sulforhodamine B assay; procedure, shortened: as §1
[19] = system: PC-3; assay: Growth inhibition of human PC-3 cells incubated for 48 hrs by sulforhodamine B assay; procedure, shortened: as §3
[20] = system: RXF 393; assay: Growth inhibition of human RXF 393 cells at 10 uM incubated for 48 hrs by sulforhodamine B assay relative to control; conditions: read-out: GI; procedure, shortened: as §2
[21] = system: OVCAR-5; assay: Growth inhibition of human OVCAR-5 cells incubated for 48 hrs by sulforhodamine B assay; procedure, shortened: as §3
[22] = system: OVCAR-4; assay: Growth inhibition of human OVCAR-4 cells at 10 uM incubated for 48 hrs by sulforhodamine B assay relative to control; conditions: read-out: GI; procedure, shortened: as §2
[23] = system: NCI-H460; assay: Growth inhibition of human NCI-H460 cells incubated for 48 hrs by sulforhodamine B assay; procedure, shortened: as §3
[24] = system: OVCAR-4; assay: Growth inhibition of human OVCAR-4 cells incubated for 48 hrs by sulforhodamine B assay; procedure, shortened: as §3
[25] = system: BT-549; assay: Growth inhibition of human BT-549 cells incubated for 48 hrs by sulforhodamine B assay; procedure, shortened: as §1
[26] = system: U-251; assay: Growth inhibition of human U-251 cells at 10 uM incubated for 48 hrs by sulforhodamine B assay relative to control; conditions: read-out: GI; procedure, shortened: as §4
[27] = system: HOP-92; assay: Growth inhibition of human HOP-92 cells incubated for 48 hrs by sulforhodamine B assay; procedure, shortened: as §1
[28] = system: NCI/ADR-RES; assay: Growth inhibition of human NCI/ADR-RES cells incubated for 48 hrs by sulforhodamine B assay; procedure, shortened: as §3
[29] = system: SNB-19; assay: Growth inhibition of human SNB-19 cells at 10 uM incubated for 48 hrs by sulforhodamine B assay relative to control; conditions: read-out: GI; procedure, shortened: as §2
[30] = system: Malme-3M; assay: Growth inhibition of human Malme-3M cells at 10 uM incubated for 48 hrs by sulforhodamine B assay relative to control; conditions: read-out: GI; procedure, shortened: as §2
[31] = system: HCC 2998; assay: Growth inhibition of human HCC 2998 cells incubated for 48 hrs by sulforhodamine B assay; procedure, shortened: as §1
[32] = system: UO-31; assay: Growth inhibition of human UO-31 cells incubated for 48 hrs by sulforhodamine B assay; procedure, shortened: as §6
[33] = system: HOP-62; assay: Growth inhibition of human HOP-62 cells incubated for 48 hrs by sulforhodamine B assay; procedure, shortened: as §1
[34] = system: Malme-3M; assay: Growth inhibition of human Malme-3M cells incubated for 48 hrs by sulforhodamine B assay; procedure, shortened: as §3
[35] = system: IGROV-1; assay: Growth inhibition of human IGROV-1 cells at 10 uM incubated for 48 hrs by sulforhodamine B assay relative to control; conditions: read-out: GI; procedure, shortened: as §5

SMILES | GI50 [1] [nM] | GI50 [3] [nM] | GI50 [4] [nM] | GI50 [6] [nM] | GI50 [7] [nM] | GI50 [10] [nM] | GI50 [11] [nM] | GI50 [14] [nM] | GI50 [15] [nM] | GI50 [17] [nM] | GI50 [18] [nM] | GI50 [19] [nM] | GI50 [21] [nM] | GI50 [23] [nM] | GI50 [24] [nM] | GI50 [25] [nM] | GI50 [27] [nM] | GI50 [28] [nM] | GI50 [31] [nM] | GI50 [32] [nM] | further results
COc1cc2nc(-c3ccc(Cl)cc3)cc(OCCCN3CCCC3)c2cc1OC | 2460 | 898 | 1170 | 914 | 2440 | 2190 | 699 | 2360 | 1500 | 2420 | 402 | 1760 | 1030 | 823 | 3000 | 1770 | 850 | 683 | 1860 | 1720 | inhibition of growth at 10 µM [2]: 62%; inhibition of growth at 10 µM [5]: 62%; inhibition of growth at 10 µM [8]: 62%; inhibition of growth at 10 µM [9]: 62%; inhibition of growth at 10 µM [12]: 62%; inhibition of growth at 10 µM [13]: 62%; inhibition of growth at 10 µM [16]: 62%; inhibition of growth at 10 µM [20]: 62%; inhibition of growth at 10 µM [22]: 62%; inhibition of growth at 10 µM [26]: 62%; inhibition of growth at 10 µM [29]: 62%; inhibition of growth at 10 µM [30]: 62%; GI50 [33]: 1380 nM; GI50 [34]: 1680 nM; inhibition of growth at 10 µM [35]: 62%
COc1cc2nc(-c3ccc(Cl)cc3)cc(OCCCN3CCC(O)CC3)c2cc1OC | 3130 | 1390 | 1220 | 1260 | 2280 | 1520 | 1440 | 2190 | 1800 | 3170 | 591 | 2020 | 1160 | 955 | 4340 | 2790 | 1250 | 925 | 1950 | 1720 | inhibition of growth at 10 µM [2]: 62%; inhibition of growth at 10 µM [5]: 62%; inhibition of growth at 10 µM [8]: 62%; inhibition of growth at 10 µM [9]: 62%; inhibition of growth at 10 µM [12]: 62%; inhibition of growth at 10 µM [13]: 62%; inhibition of growth at 10 µM [16]: 62%; inhibition of growth at 10 µM [20]: 62%; inhibition of growth at 10 µM [22]: 62%; inhibition of growth at 10 µM [26]: 62%; inhibition of growth at 10 µM [29]: 62%; inhibition of growth at 10 µM [30]: 62%; GI50 [33]: 1980 nM; GI50 [34]: 1890 nM; inhibition of growth at 10 µM [35]: 62%
COc1cc2nc(-c3ccc(C(F)(F)F)cc3)cc(OCCCN3CCCCC3)c2cc1OC | 2920 | 370 | 1090 | 668 | 2080 | 1850 | 429 | 2440 | 1700 | 2300 | 327 | 1340 | 710 | 595 | 2910 | 1480 | 678 | 522 | 1280 | 2000 | GI50 [33]: 947 nM; GI50 [34]: 1260 nM
